Source: PubChem BioAssay (Broad Institute)
Most compounds without a hit are left out; they make up all but 3.7% or so of the library.
CFTR F508del cor: correctors of CFTR F508del function in bronchial epithelial cells; AID 720511; 350,000 tested, 0.36% active; activity (quench increase), % at 7.58 µM; CFBE cells, YFP halide quenching; stimulated with forskolin plus potentiator P3; % fluorescence drop versus neutral controls;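 active = mean added fluorescence quench of at least 8% versus neutral control, with both replicates also reaching 8%; inconclusive = only one of the mean or replicate conditions met; inactive = mean below 8% and not both replicates reaching 8%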;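 also: cells transiently co-express mutant CFTR-F508del with the halide-sensitive YFP; corrector assay measuring rescue of mutant channel to the surface after 24 h compound exposure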
ERAP1 inh: ERAP1 (human) enzyme inhibition; Q9NZ08; recombinant ERAP1, Leu-AMC fluorescence, 60 min; inhibition, % at 10.7 µM; 340,000 tested, 0.15% active; AID 652197;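 active = mean replicate inhibition of at least 30%, or all replicates individually reaching that 30% level; inactive = mean below 30% and not every replicate reaching it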;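 also: 0% = neutral control wells and 100% = L-leucinethiol positive control wells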
DENV2 CPE rescue: protects cells from dengue virus 2 cytopathic effect; CPE inhibition, % at 9.99 µM; DENV2-infected cells, cytopathic effect rescue, plate reader; 350,000 tested, 1.7% active; in the data active = CPE inhibition above about 20%, passing the limit was not always enough; inconclusive = no clear call, values can overlap the other calls; tested in BHK-21 cells;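 also: 0% = median of neutral control wells and 100% = median of positive control wells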
E-sel inducer: E-selectin induction on HUVECs; HUVEC E-selectin immunofluorescence imaging; normalized: neutral wells 0, TNF-alpha wells 100; activation, % at 7.58 µM; 260,000 tested, 0.37% active; AID 686992;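 active = mean E-selectin-positive cell signal at least 10% of the positive control, reached in at least 60% of replicates, without over 20% cell loss; inconclusive = no rule given, readout overlaps actives, possibly toxicity-flagged; inactive = the rest, including those meeting only one limit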
Target sequence (P16581 whole entry, looked up): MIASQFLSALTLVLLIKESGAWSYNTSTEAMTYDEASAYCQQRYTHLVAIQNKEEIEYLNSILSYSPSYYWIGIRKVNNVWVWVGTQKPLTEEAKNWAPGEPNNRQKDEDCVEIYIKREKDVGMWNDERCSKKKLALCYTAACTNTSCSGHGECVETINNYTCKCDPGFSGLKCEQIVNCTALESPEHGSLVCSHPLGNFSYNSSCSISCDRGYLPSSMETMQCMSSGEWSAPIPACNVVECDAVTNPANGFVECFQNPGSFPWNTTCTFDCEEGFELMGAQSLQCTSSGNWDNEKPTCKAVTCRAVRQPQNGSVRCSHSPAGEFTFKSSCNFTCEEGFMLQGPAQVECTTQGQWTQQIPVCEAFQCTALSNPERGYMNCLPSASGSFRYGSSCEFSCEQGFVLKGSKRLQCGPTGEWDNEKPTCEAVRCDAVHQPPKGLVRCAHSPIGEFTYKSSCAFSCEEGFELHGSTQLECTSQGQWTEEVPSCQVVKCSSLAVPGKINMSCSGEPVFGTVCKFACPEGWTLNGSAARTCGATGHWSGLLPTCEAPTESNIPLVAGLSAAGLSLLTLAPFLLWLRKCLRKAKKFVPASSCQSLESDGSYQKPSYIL
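Assay system: HUVEC, human umbilical vein endothelial cells / Amount: 3,000 HUVEC/well / Controls: TNF-alpha positive control, DMSO neutral control / Compound dosing: single concentration / Medium: EGM-2 over gelatin coat / Evaluation: percent E-selectin-positive cells / Signal: immunofluorescence imaging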
FGF22 binding-1: shifts melting point of recombinant human FGF22 | Q9HCT0 | recombinant FGF22 thermal shift, SYPRO orange fluorescence; percent of sucrose octasulfate shift, DMSO zero | activity (Tm shift, normalised), % at 9.99 µM | 340,000 tested, 1.5% active;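 active = mean Tm shift, scaled 0 neutral to 100 positive control, at about 1.3% or above, every replicate too, limit read from the data; inconclusive = no clear call, values can overlap the other calls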
Target sequence (Q9HCT0 whole entry, looked up): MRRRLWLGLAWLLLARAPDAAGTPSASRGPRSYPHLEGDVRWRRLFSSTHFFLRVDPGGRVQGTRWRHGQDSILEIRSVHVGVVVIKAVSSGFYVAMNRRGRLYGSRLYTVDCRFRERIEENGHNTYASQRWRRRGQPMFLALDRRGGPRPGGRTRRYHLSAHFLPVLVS
FGF22 binding-2: FGF22 (human) binding in thermal shift; thermal shift activity, °C (ΔTm) at 38 µM; shares compounds with FGF22 binding-1; 1,000 tested, 2% active; recombinant FGF22 thermal shift, SYPRO orange fluorescence;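 active = fitted rise in melting shift crosses a set limit at or below the top valid dose tested; inconclusive = flat fit at mid-level activity, or a poor quality fit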
FGF22 TSA DP: FGF22 (human) binding by thermal shift | Tm shift (activity), % at 38 µM | Thermal shift assay, SYPRO orange, melting temperature shift | 50 tested, under 10 active | shares compounds with FGF22 binding-1;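 active = compounds whose fitted dose curve of melting temperature shift rises past a set threshold within the tested doses; inconclusive = flat curve at moderate activity, or poor curve fit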
SYPRO no-protein: counter-screen for FGF22 binders: compound-only thermal shift, no protein. shares compounds with FGF22 binding-1. compound-only SYPRO orange thermal shift counter-screen. AC50, µM (series often up to 38 µM). 1,000 tested, 2% active. AID 743019;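 active = rising signal whose fitted curve reaches the 0.54 level within the top valid dose, showing a melting point, actives reach about 13 µM in these data; inactive = the rest, including activity in the opposite direction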; also: value is where the raw curve crosses a fixed level and not half-maximal
* marks the source's active call; other numbers are inactive results; i = inactive; ? = inconclusive; · = not tested or not shown; ! = not active in a repeat; [ ] = remark or other dose.

SMILES | CFTR F508del cor | ERAP1 inh | DENV2 CPE rescue | E-sel inducer | FGF22 binding-1 | FGF22 binding-2 | SYPRO no-protein | others
CO[C@@H]1CN(C)C(=O)c2cc(NC(=O)NC(C)C)ccc2OC[C@@H](C)N(C)C[C@@H]1C | -2 | -1 | -7 | 0 | 37* | -0.047 | i
CCS(=O)(=O)NCC[C@@H]1CC[C@@H](NS(=O)(=O)c2cccc(F)c2)[C@H](CO)O1 | 0 | 1 | 3 | 0 | 0 | · | ·
C[C@H](CO)N1C[C@H](C)[C@H](CN(C)C(=O)C2CCCCC2)OCCCC[C@H](C)Oc2ccc(NS(C)(=O)=O)cc2C1=O | 1 | -1 | 9 | 0 | 0 | · | ·
COc1cccc(S(=O)(=O)Nc2ccc3c(c2)[C@@H]2C[C@H](CC(=O)NC4CCCCC4)O[C@@H](CO)[C@@H]2O3)c1 | -2 | -5 | -1 | 0 | 1.6* | 0.14 | i
Cc1noc(C)c1S(=O)(=O)Nc1cccc2c1O[C@H](CN(C)Cc1ccc(C(=O)Nc3ccccc3N)cc1)[C@H](C)CN([C@H](C)CO)C2=O | -1 | 0 | -9 | 1 | 0 | · | ·
C=CCOC(=O)C(=O)/C=C/c1ccc(F)cc1 | -1 | 1 | 1 | · | 0 | · | ·
COc1ccc(/C=N/NC(=O)c2cc(-c3ccc4c(c3)OCO4)n[nH]2)cc1OC | · | -1 | -9 | · | 1.5* | 0.19 | i
C[C@@H]1CN([C@@H](C)CO)C(=O)Cc2cc(NC(=O)NC3CCCCC3)ccc2O[C@H]1CN(C)C | 0 | 2 | 17 | 3 | 0 | · | ·
C[C@H]1CN([C@@H](C)CO)C(=O)c2cc(NC(=O)Nc3ccc4c(c3)OCO4)ccc2O[C@H]1CN(C)C | -3 | -4 | 4 | -8 | 0 | · | ·
O=C(O)CCC(NC(=O)c1ccc(Cl)cc1)C(=O)O (stereo unspecified) | 2 | 0 | -5 | · | 0 | · | ·
C/C=C/c1ccc2c(c1)O[C@H](CN(C)C)[C@@H](C)CN([C@H](C)CO)S2(=O)=O | 3 | -2 | 4 | 0 | 0 | · | ·
O=C(Nc1ccc2c(c1)OCCO2)c1oc2ccccc2c1NC(=O)C1CC1 | -1 | 3 | -1 | · | 43* | · | ·
COc1ccccc1C(=O)N1C[C@H]2[C@@H](c3ccccc31)[C@H](CO)N2C(=O)C1CCCCC1 | -1 | 5 | -6 | -1 | 1.7* | 0.02 | i
CN(Cc1ccccc1F)c1ccc(S(=O)(=O)N2CCCC2)cn1 | 1 | -1 | 5 | · | 0 | · | ·
C[C@@H]1CN([C@@H](C)CO)C(=O)c2c(c3ccccc3n2C)-c2ccccc2CO[C@@H]1CN(C)Cc1ccc(C(F)(F)F)cc1 | 5 | -5 | -14 | 1 | 0 | · | ·
OCCN1CCN(c2nc(-c3ccccc3)c3cc(Br)ccc3n2)CC1 | 0 | -19 | 5 | 0 | 0 | · | ·
O=C(Nc1cccc(C(=O)NC2CCCC2)c1)c1ccccc1 | 1 | 0 | -4 | · | 0 | · | ·
Cc1cccc(C(=O)N(Cc2ccco2)c2c(N)n(Cc3ccccc3)c(=O)[nH]c2=O)c1 | 28* | 0 | -7 | 1 | 0 | · | ·
Cc1[nH]c2ccccc2c1C(=O)NS(=O)(=O)Nc1ccc(Cl)cc1 | 0 | -3 | -4 | · | 1.6* | -0.19 | i | FGF22 TSA DP=0
C/C(CC(=O)Nc1ccc2c(c1)OCCO2)=N\NC(=O)COc1ccc(C)cc1Br | -4 | -1 | 6 | · | 2.9* | 0.005 | i
CCCN1C[C@@H](C)[C@@H](OC)CN(C)C(=O)c2cc(NS(=O)(=O)c3ccccc3)ccc2OC[C@H]1C | -2 | · | -3 | 0 | 0 | · | ·
O=C(CC(=O)c1ccccc1)Nc1cccc([N+](=O)[O-])c1 | 0 | -1 | -5 | 0 | 1.8* | 0.11 | i
O=C(Nc1cc(Cl)cc(Cl)c1)N[C@@H]1CC[C@@H](CCNS(=O)(=O)c2cccc(F)c2)O[C@@H]1CO | 2 | 3 | 4 | 1 | 2.7*! | -0.31[42 µM] | i | FGF22 TSA DP=0
CC(C)C(c1nnnn1CCc1ccccc1)N1CCSCC1 (stereo unspecified) | -2 | 0 | 2 | · | 3.1* | 0.032 | i
COc1ccccc1N(C)S(=O)(=O)c1ccc(C(=O)Nc2ccc(C(N)=O)cc2)cc1 | 0 | 2 | ? | 0 | 1.7* | -0.094 | i
SMILES | CFTR F508del cor | ERAP1 inh | DENV2 CPE rescue | E-sel inducer | FGF22 binding-1 | FGF22 binding-2 | SYPRO no-protein | others
CCNC(=O)C1(C)CCN(Cc2ccc(OC(F)(F)F)cc2)C1 (stereo unspecified) | -2 | 0 | 8 | 0 | 1.4* | -0.008 | i
COc1cccc(-c2ccc([C@H]3[C@@H](CO)N4CCCCN(S(=O)(=O)c5cn(C)cn5)C[C@H]34)cc2)c1 | -1 | 2 | 7 | 1 | 0 | · | ·
O=C1NC(=O)C(Cc2ccccc2)(c2ccccc2)N1 (stereo unspecified) | 1 | 1 | 4 | 0 | 0 | · | ·
N#CCC(=O)Nc1ccc(C(=O)NCCc2c[nH]c3ccccc23)cc1 | -1 | 2 | 3 | 0 | 1.4* | 0.013 | i
COc1ccc2c3c(n(C)c2c1)[C@@H](CO)N(C(=O)c1cccc(F)c1)CC31CN(CC2CC2)C1 | -2 | 3 | 7 | 3 | 0 | · | ·
C[C@H]1CN([C@@H](C)CO)C(=O)c2cc(NS(=O)(=O)c3ccccc3)ccc2O[C@@H]1CN(C)Cc1ccc(C(=O)O)cc1 | -1 | 0 | -6 | 0 | 1.3* | 0.095 | i
C[C@@H]1CCCCO[C@H](CN(C)Cc2ccc3c(c2)OCO3)[C@H](C)CN([C@H](C)CO)C(=O)c2cc(NC(=O)Nc3ccc(F)cc3)ccc2O1 | 0 | 1 | -6 | 0 | -1 | · | ·
C[C@H](c1ccccc1)N1C[C@@H](COCc2ccccc2)Oc2cccc(N3CCCCC3)c2S1(=O)=O | -1 | -4 | -8 | 2 | 0 | · | ·
C[C@@H]1CCCCO[C@@H](CN(C)CC2CCCCC2)[C@H](C)CN([C@@H](C)CO)C(=O)c2cc(NC(=O)Cc3ccccc3)ccc2O1 | -2 | 2 | -10 | 0 | 0 | · | ·
CCC(=O)N[C@H]1CC[C@H](CCn2cc(CN(C)C)nn2)O[C@@H]1CO | -1 | -2 | -7 | 0 | 0 | · | ·
COc1cccc(NC(=O)c2nn(C)c(C(=O)Nc3cccc(OC)c3)c2[N+](=O)[O-])c1 | -4 | 0 | -4 | 0 | 0 | · | ·
O=C(C1CC1)N1[C@H](CO)[C@H]2c3ccccc3N(S(=O)(=O)c3ccccc3)C[C@H]21 | -2 | 0 | 1 | 0 | 2.0* | 0.009 | i
CCCN1C[C@H](C)[C@@H](OC)CN(C)C(=O)c2cc(NC(=O)c3cnccn3)ccc2OC[C@@H]1C | 0 | -1 | 6 | 3 | 0 | · | ·
CO[C@@H](CN(C)S(=O)(=O)c1ccc(Cl)cc1)[C@@H](C)CN([C@H](C)CO)S(=O)(=O)c1cccc(Cl)c1 | 3 | -5 | -5 | 0 | 1.4* | -0.21 | i
O=C(C1CC1)N1CC2(C1)[C@H](c1ccccc1)[C@@H](CO)N2Cc1ccc(Cl)cc1 | 2 | 0 | 4 | 0 | 2.9* | 0.16[42 µM] | i
